Converted amounts (≈) assume the structure as drawn.

For data set [1], the system named is Staphylococcus epidermidis. Kind of data set: Antimicrobial activity against Staphylococcus epidermidis MTCCB 1824 after 24 hrs by tube dilution technique. The format is functional. As to conditions: MTCCB 1824, 24 h. A digest of the protocol: (§1)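 Tube dilution in nutrient broth at 3.12, 6.25, 12.5, 25 and 50 µg/mL. Each tube received 100 µL of standardized bacterial suspension (10^7 cell/mL). Tubes were incubated at 37 °C for 24 h. MIC was the lowest concentration that maintained or reduced inoculum viability.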

For data set [2], the system named is Pseudomonas aeruginosa. Briefly: Antimicrobial activity against Pseudomonas aeruginosa ATCC 27853 at 100 ug/mL after 16 to 20 hrs by disk diffusion method. The format is functional. As to conditions: read-out: DIZ. The procedure, abridged: (§2)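 Nutrient agar disc diffusion with compounds at 100 µg/mL and DMSO as blank. Plates were incubated 16–20 h at 37 °C, then inhibition zone diameter was measured. Zones of 12 mm or less were scored resistant, 13–17 mm moderate, and 18 mm or more maximum inhibition.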
A general note: Agar diffusion results depend on both activity and mobility in agar.

In data set [3] the test system is Pseudomonas aeruginosa. Briefly: Antimicrobial activity against Pseudomonas aeruginosa ATCC 27853 after 24 hrs by tube dilution technique. The format is functional. To be noted: ATCC 27853, 24 h. A digest of the protocol:
as §1

Data set [4] has as its system Staphylococcus epidermidis. Kind of data set: Antimicrobial activity against Staphylococcus epidermidis MTCCB 1824 at 100 ug/mL after 16 to 20 hrs by disk diffusion method. It counts as functional. As to conditions: read-out: DIZ. A digest of the protocol:
as §2

Data set [5] deals with Escherichia coli. Briefly: Antimicrobial activity against Escherichia coli MTCCB 1652 at 100 ug/mL after 16 to 20 hrs by disk diffusion method. It counts as functional. To be noted: read-out: DIZ. The procedure, abridged:
as §2

In data set [6] the test system is Escherichia coli. Briefly: Antimicrobial activity against Escherichia coli MTCCB 1652 after 24 hrs by tube dilution technique. The format is functional. To be noted: MTCCB 1652, 24 h. A digest of the protocol:
as §1

In data set [7] the test system is Staphylococcus aureus. Kind of data set: Antimicrobial activity against Staphylococcus aureus MTCCB 737 after 24 hrs by tube dilution technique. It counts as functional. As to conditions: MTCCB 737, 24 h. The procedure, abridged:
as §1

Data set [8] concerns Staphylococcus aureus. Briefly: Antimicrobial activity against Staphylococcus aureus MTCCB 737 at 100 ug/mL after 16 to 20 hrs by disk diffusion method. It counts as functional. As to conditions: read-out: DIZ. A digest of the protocol:
as §2

Data set [9] is described as follows: (§3) Toxicity against Artemia salina larvae after 24 hrs. The format is organism-based. As to conditions: in vivo. A digest of the protocol: (§4)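 Brine shrimp lethality test. Artemia salina eggs were hatched 48 h at 37 °C in filtered sea salt solution (38 g/L) with constant oxygen to give nauplii. Stock was 10 mg compound in 2 mL DMSO, diluted to 80, 40, 20, 10 and 5 µg/mL in triplicate vials, about 10 nauplii each, with a DMSO control. LC50 is the mean of three values.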

A further data set concerns Artemia salina. Described as §3. It counts as organism-based. As to conditions: in vivo, 24 h. A digest of the protocol: as §4
The test system of data set [10] is Pseudomonas aeruginosa. Briefly: Antimicrobial activity against Pseudomonas aeruginosa ATCC 27853.
Data set [11] has as its system Pseudomonas aeruginosa. Briefly: Antimicrobial activity against Pseudomonas aeruginosa ATCC 27853 at 30 ug/mL after 16 to 20 hrs by disk diffusion method. It counts as functional. As to conditions: read-out: DIZ. A digest of the protocol: (§5)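 Nutrient agar disc diffusion with the reference drug tetracycline at 30 µg/mL and DMSO as blank. Plates were incubated 16–20 h at 37 °C, then inhibition zone diameter was measured. Zones of 12 mm or less were scored resistant, 13–17 mm moderate, and 18 mm or more maximum inhibition.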

The subject of data set [12] is Staphylococcus epidermidis. Briefly: Antimicrobial activity against Staphylococcus epidermidis MTCCB 1824 at 30 ug/mL after 16 to 20 hrs by disk diffusion method. The format is functional. As to conditions: read-out: DIZ. The procedure, abridged:
as §5

The test system of data set [13] is Escherichia coli. Briefly: Antimicrobial activity against Escherichia coli MTCCB 1652 at 30 ug/mL after 16 to 20 hrs by disk diffusion method. The format is functional. As to conditions: read-out: DIZ. A digest of the protocol:
as §5

The subject of data set [14] is Staphylococcus aureus. Briefly: Antimicrobial activity against Staphylococcus aureus MTCCB 737 at 30 ug/mL after 16 to 20 hrs by disk diffusion method. The format is functional. As to conditions: read-out: DIZ. The procedure, abridged: as §5

For `Cc1nnc2n(c1=O)N=C(c1ccccc1)CP(c1ccccc1)(c1ccccc1)(c1ccccc1)S2`, the MIC came out at 12.5 µg/mL (≈ 24 µM) in [1], 50 µg/mL (≈ 96 µM) in the data set with Pseudomonas aeruginosa [3], 50 µg/mL (≈ 96 µM) in the data set with Escherichia coli [6] and 25 µg/mL (≈ 48 µM) with Staphylococcus aureus [7]. The zone of inhibition at 100 µg/mL with Pseudomonas aeruginosa [2] worked out at 19 mm; in data set [4] it was 19 mm; with Escherichia coli [5], 16 mm; in the data set on Staphylococcus aureus [8], 21 mm.
Take `Cc1nnc(NN)n(N)c1=O`: the MIC was determined as 50 µg/mL (≈ 320 µM) in data set [1], 50 µg/mL (≈ 320 µM) in the data set on Pseudomonas aeruginosa [3], 25 µg/mL (≈ 160 µM) against Escherichia coli [6] and 50 µg/mL (≈ 320 µM) against Staphylococcus aureus [7]. Also, the zone of inhibition at 100 µg/mL in the data set on Pseudomonas aeruginosa [2] was 15 mm; in [4], 15 mm; with Escherichia coli [5], 15 mm; in the data set on Staphylococcus aureus [8], 17 mm.
On to `Cc1nnc(N)n(N)c1=O`, for which the MIC in data set [1] is 25 µg/mL (≈ 177 µM); against Pseudomonas aeruginosa [3] it was 50 µg/mL (≈ 354 µM); with Escherichia coli [6], 50 µg/mL (≈ 354 µM); in the data set on Staphylococcus aureus [7], 25 µg/mL (≈ 177 µM). In addition, the zone of inhibition at 100 µg/mL is 13 mm in the data set on Pseudomonas aeruginosa [2], 15 mm in data set [4], 14 mm in the data set with Escherichia coli [5] and 16 mm with Staphylococcus aureus [8].
In data set [9], `CCOP1(=O)Sc2nnc(C)c(=O)n2NC1c1ccc(Cl)cc1` (stereo not drawn) gave a 50% lethal concentration (LC50) at 24 h of 13.8 µg/mL (≈ 37.1 µM). In addition, the MIC was 6.25 µg/mL (≈ 16.8 µM) in data set [1], 25 µg/mL (≈ 67.1 µM) against Pseudomonas aeruginosa [3], 50 µg/mL (≈ 134 µM) in the data set with Escherichia coli [6] and 6.25 µg/mL (≈ 16.8 µM) in the data set on Staphylococcus aureus [7]. Also, the zone of inhibition at 100 µg/mL with Pseudomonas aeruginosa [2] came to 20 mm; in data set [4], 23 mm; in the data set with Escherichia coli [5] it was 15 mm; with Staphylococcus aureus [8], 27 mm.
With BLEOMYCIN, the LC50 in the data set with Artemia salina worked out at 0.41 µg/mL.
Regarding `Cc1nnc2n(c1=O)NP(=O)(c1ccccc1)S2` (stereo not drawn), in [9], the LC50 at 24 h is 7.85 µg/mL (≈ 28 µM). The MIC in data set [1] is 25 µg/mL (≈ 89.2 µM); against Pseudomonas aeruginosa [3], 12.5 µg/mL (≈ 44.6 µM); in the data set with Escherichia coli [6], 12.5 µg/mL (≈ 44.6 µM); with Staphylococcus aureus [7] it was 25 µg/mL (≈ 89.2 µM). The zone of inhibition at 100 µg/mL with Pseudomonas aeruginosa [2] was 23 mm; in [4], 17 mm; with Escherichia coli [5], 21 mm; with Staphylococcus aureus [8], 20 mm.
In the case of `CC1=Nn2c(nnc(C)c2=O)SP1(c1ccccc1)(c1ccccc1)c1ccccc1`, the MIC in data set [1] was found to be 25 µg/mL (≈ 56.2 µM); with Pseudomonas aeruginosa [3], 12.5 µg/mL (≈ 28.1 µM); with Escherichia coli [6] it was 12.5 µg/mL (≈ 28.1 µM); with Staphylococcus aureus [7], 25 µg/mL (≈ 56.2 µM). The zone of inhibition at 100 µg/mL was determined as 22 mm with Pseudomonas aeruginosa [2], 19 mm in data set [4], 19 mm in the data set with Escherichia coli [5] and 20 mm in the data set with Staphylococcus aureus [8].
As for `CN(C)[C@@H]1C(O)=C(C(N)=O)C(=O)[C@@]2(O)C(O)=C3C(=O)c4c(O)cccc4[C@@](C)(O)[C@H]3C[C@@H]12` [TETRACYCLINE], in the data set on Pseudomonas aeruginosa [10], the diameter of the inhibition zone (DIZ) worked out at 29 mm. For the same molecule, the MIC (in [1]; with Pseudomonas aeruginosa [3]; in the data set on Escherichia coli [6]; in the data set on Staphylococcus aureus [7]) was 6.25 µg/mL (≈ 14.1 µM) in each case. Besides, the zone of inhibition at 30 µg/mL was 29 mm in the data set on Pseudomonas aeruginosa [11], 25 mm in data set [12], 28 mm in the data set with Escherichia coli [13] and 30 mm in the data set on Staphylococcus aureus [14].
For `Cc1nnc(S)n(N)c1=O`, the MIC in [1] was determined as 50 µg/mL (≈ 316 µM); against Pseudomonas aeruginosa [3], 25 µg/mL (≈ 158 µM); against Escherichia coli [6], 50 µg/mL (≈ 316 µM); in the data set on Staphylococcus aureus [7], 50 µg/mL (≈ 316 µM). Moreover, the zone of inhibition at 100 µg/mL with Pseudomonas aeruginosa [2] came out at 15 mm; in data set [4], 14 mm; in the data set on Escherichia coli [5], 14 mm; in the data set with Staphylococcus aureus [8] it was 13 mm.

Usually MIC stands for the lowest concentration that inhibits growth of the organism. Low readings indicate inhibition by little substance, high ones a need for much substance. The LC50 is the concentration that kills 50% of the test population. A high value points to a less lethal substance.
